Test results taken from ChEMBL document CHEMBL2331385, “Evaluation of adamantane hydroxamates as botulinum neurotoxin inhibitors: synthesis, crystallography, modeling, kinetic and cellular based studies” (Bioorg Med Chem, 2013).
Calls of active or inactive are those of the source. No cut-off for these calls is given here.

Assays:
[1] = molecular target: T1, Botulinum neurotoxin type A (Clostridium botulinum, UniProt P0DPI0); assay: Inhibition of Clostridium botulinum BoNT/A Hall A hyper protease light chain (1-425aa) using SNAPtide as substrate by FRET assay
How it was run: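 Recombinant BoNT/A light chain (residues 1-425) cleaving the FRET peptide SNAPtide at 5 μM, with 0.01 % Triton X-100. Inhibitor concentration varied; IC50 taken from fluorescence signal.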

[2] = molecular target: T1, Botulinum neurotoxin type A; assay: Competitive inhibition of Clostridium botulinum BoNT/A Hall A hyper protease light chain (1-425aa) using SNAP-66mer (141-206aa) as substrate by FRET assay
[3] = Cytotoxicity against rat spinal cord cells at 50 uM after 22 hrs; assay type: cell-based
How it was run: (§1)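 Primary rat spinal cord cells or stem cell-derived neurons exposed to compound. Cytotoxicity judged from low overall protein signal on Western blot.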

[4] = molecular target: Botulinum neurotoxin type A (Clostridium botulinum) (UniProt P0DPI0); assay: Inhibition of Clostridium botulinum BoNT/A protease light chain in rat spinal cord cells assessed as inhibition of SNAP-25 cleavage at 0.5 to 50 uM after 22 hrs by Western blot analysis; assay type: cell-based
[5] = Cytotoxicity against stem cell-derived neurons (unknown origin) at 500 uM after 22 hrs; how it was run: as §1
[6] = Cytotoxicity against rat spinal cord cells at 20 uM after 22 hrs; assay type: cell-based; how it was run: as §1
[7] = molecular target: Botulinum neurotoxin type A (Clostridium botulinum) (UniProt P0DPI0); assay: Inhibition of Clostridium botulinum BoNT/A protease light chain in stem cell-derived neurons (unknown origin) assessed as inhibition of SNAP-25 cleavage at 0.5 to 50 uM after 22 hrs by Western blot analysis
[8] = Cytotoxicity against stem cell-derived neurons (unknown origin) at 20 uM after 22 hrs; how it was run: as §1
[9] = Cytotoxicity against rat spinal cord cells at 500 uM after 22 hrs; assay type: cell-based; how it was run: as §1

T1 sequence (P0DPI0 2-448 limits assumed): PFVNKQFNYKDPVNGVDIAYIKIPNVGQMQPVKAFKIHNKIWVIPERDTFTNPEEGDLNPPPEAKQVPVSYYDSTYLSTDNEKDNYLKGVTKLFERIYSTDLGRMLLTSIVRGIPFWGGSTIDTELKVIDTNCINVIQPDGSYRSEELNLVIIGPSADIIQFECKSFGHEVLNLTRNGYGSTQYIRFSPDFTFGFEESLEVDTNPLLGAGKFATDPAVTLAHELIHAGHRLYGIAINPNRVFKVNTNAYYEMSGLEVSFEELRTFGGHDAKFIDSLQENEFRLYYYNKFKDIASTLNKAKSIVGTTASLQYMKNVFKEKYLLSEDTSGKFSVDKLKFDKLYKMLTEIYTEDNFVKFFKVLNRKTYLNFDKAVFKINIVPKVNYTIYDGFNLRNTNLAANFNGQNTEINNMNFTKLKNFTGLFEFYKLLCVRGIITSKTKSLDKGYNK
Chain of Botulinum neurotoxin type A (Clostridium botulinum) (P0DPI0 2-448 limits assumed): as above

Row | SMILES | IC50 [1] [nM] | Ki [2] [nM] | other results
1 | COC12CC3CC(CC(CC(=O)NO)(C3)C1)C2 | 5700 | – | –
2 | O=C(CC12CC3CC(CC(Cl)(C3)C1)C2)NO | 1400 | – | –
3 | NCCCCCCCNC(=O)c1cc(CCC(=O)NO)c(CCC(O)(c2ccccc2)c2ccccc2)n1Cc1ccccc1 | – | 760 | –
4 | CC(=O)OC12CC3CC(CC(CC(=O)NO)(C3)C1)C2 | 24000 | – | –
5 | O=C(CC12CC3CC(C1)CC(C(=O)O)(C3)C2)NO | > 500000 | – | –
6 | Cc1ccc(C23CC4CC(CC(CC(=O)NO)(C4)C2)C3)cc1 | 250 | – | –
7 | O=C(CC12CC3CC(C1)CC(c1ccc4c(c1)CCCC4)(C3)C2)NO | 1000 | – | –
8 | O=C(CC12CC3CC(CC(Br)(C3)C1)C2)NO | 1400 | – | –
9 | O=C(CC12CC3CC(CC(CO)(C3)C1)C2)NO | 3400 | – | –
10 | O=C(CC12CC3CC(CC(C3)C1)C2)NO | 1000 | 460 | –
11 | O=C(CC12CC3CC(C1)CC(c1ccc([N+](=O)[O-])cc1[N+](=O)[O-])(C3)C2)NO | 400 | – | –
12 | O=C(CC12CC3CC(CC(F)(C3)C1)C2)NO | 3100 | – | –
13 | O=C(CC12CC3CC(C1)CC(c1ccc(-c4ccccc4)cc1)(C3)C2)NO | 200 | – | –
14 | O=C(CC12CC3CC(C1)CC(c1ccc(Br)cc1)(C3)C2)NO | 40 | 27 | Activity [3]: Toxic; Activity [4]: inactive; Activity [5]: Non-toxic; Activity [6]: Toxic; Activity [7]: inactive; Activity [8]: Toxic; Activity [9]: Toxic
15 | O=C(CC12CC3CC(CC(O)(C3)C1)C2)NO | 23000 | – | –
16 | COc1ccc(C23CC4CC(CC(CC(=O)NO)(C4)C2)C3)cc1 | 250 | 130 | Activity [4]: inactive; Activity [5]: Non-toxic; Activity [6]: Toxic; Activity [7]: inactive; Activity [8]: Toxic; Activity [9]: Toxic
17 | O=C(CC12CC3CC(C1)CC(c1ccc(Cl)cc1)(C3)C2)NO | 30 | 27 | –
18 | O=C(C[C@@H](CCO)c1ccc(Cl)cc1Cl)NO | – | 160 | –
19 | O=C(CC12CC3CC(C1)CC(c1ccccc1)(C3)C2)NO | 500 | 750 | –
20 | O=C(CC12CC3CC(C1)CC(c1ccc4ccccc4c1)(C3)C2)NO | 300 | – | –
21 | O=C(CC12CC3CC(C1)CC(c1ccc([N+](=O)[O-])cc1)(C3)C2)NO | 500 | – | Activity [4]: inactive; Activity [5]: Non-toxic; Activity [6]: Toxic; Activity [7]: inactive; Activity [8]: Toxic; Activity [9]: Toxic
